Measured values from ChEMBL document CHEMBL1124640, “Synthesis and biological evaluation of certain C-4 substituted pyrazolo[3,4-b]pyridine nucleosides” (1989).
pIC50: −log10 of the molar value. Activity calls are given as the source filed them. The rule behind the calls is not given here.

Legend:
Human alphaherpesvirus 2 = experiment: Antiviral activity against herpes 2 virus in Vero cells.; format: functional, organism-based; details: herpes simplex virus type2
Visna-maedi virus = experiment: Antiviral activity against Visna virus in SCP cells.; format: functional, organism-based
Semliki Forest virus = experiment: Antiviral activity against semliki forest virus in Vero cells.; format: functional, organism-based
Human adenovirus 2 = experiment: Antiviral activity against adeno 2 virus in HeLa cells.; format: functional, organism-based
L1210 = experiment: Cytotoxicity against murine leukemic cell line L1210; format: functional; details: Mus musculus, read-out: ID50 (the source's name)
HeLa [1] = experiment: Antiviral activity against rhino 1-A virus in HeLa cells; format: functional, Homo sapiens
Lymphoblastoid cell = experiment: Ability to inhibit de novo purine nucleotide biosynthesis at a concentration of 100 uM; format: functional; details: Homo sapiens
In short: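 De novo purine nucleotide synthesis was measured as [14C]formate incorporation in cultured human lymphoblast cells, with compound at 100 μM. Results are given as percent inhibition.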

[2] = Cytotoxicity against human B-lymphoblastic cell line WI-L2; format: functional; details: WIL2, read-out: ID50 (the source's name)
HeLa [3] = experiment: Antiviral activity against rhino 1-A virus in HeLa cells; IA= Inactive; format: functional, cell-based; details: Homo sapiens
Vero [4] = experiment: Antiviral activity against Para Flu 3 virus in Vero cells; IA= Inactive; format: functional, cell-based; details: Chlorocebus sabaeus
Vero [5] = experiment: Antiviral activity against semliki forest virus in Vero cells; format: functional, cell-based; details: Chlorocebus sabaeus

Compound | Activity (Human alphaherpesvirus 2) | Activity (Visna-maedi virus) | Activity (Semliki Forest virus) | Activity (Human adenovirus 2) | pIC50 (L1210) | Virus rating (HeLa [1]) | inhibition at 100 µM (Lymphoblastoid cell) | pIC50 [2] | Activity (HeLa [3]) | Activity (Vero [4]) | Activity (Vero [5])
OC[C@H]1OC(n2ncc3cccnc32)[C@H](O)[C@@H]1O (stereo partly specified) | inactive | inactive | inactive | inactive |  |  |  |  |  |  | 
O=C1CC=Nc2c1cnn2C1O[C@H](CO)[C@@H](O)[C@H]1O (stereo partly specified) |  |  |  |  | < 4.00 | 0.6 | 80% | 4.70 |  |  | 
COc1ccnc2c1cnn2C1O[C@H](CO)[C@@H](O)[C@H]1O (stereo partly specified) | inactive | inactive | inactive | inactive |  |  |  |  |  |  | 
COc1ccnc2c1cnn2C1O[C@H](CO)[C@@H](O)[C@@H]1O (stereo partly specified) | inactive | inactive | inactive | inactive |  |  |  |  |  |  | 
OC[C@H]1OC(n2ncc3c(Cl)ccnc32)[C@H](O)[C@@H]1O (stereo partly specified) | inactive | inactive | inactive | inactive | 4.70 |  | 94% | 4.74 | inactive | inactive | 
Nc1ccnc2c1cnn2C1O[C@H](CO)[C@@H](O)[C@H]1O (stereo partly specified) | inactive | inactive |  | inactive |  |  | 36% |  | inactive | inactive | inactive
OC[C@H]1OC(n2ncc3cccnc32)[C@@H](O)[C@@H]1O (stereo partly specified) | inactive | inactive | inactive | inactive |  |  |  |  |  |  | 
Nc1ccnc2c1cnn2C1O[C@H](CO)[C@@H](O)[C@@H]1O (stereo partly specified) | inactive | inactive | inactive | inactive |  |  |  |  | inactive | inactive | 
O=C1CC=Nc2c1cnn2[C@H]1C[C@H](O)[C@@H](CO)O1 | inactive | inactive | inactive | inactive |  |  |  |  |  |  | 
COc1ccnc2c1cnn2[C@H]1C[C@H](O)[C@@H](CO)O1 | inactive | inactive | inactive | inactive |  |  |  |  |  |  | 
OC[C@H]1OC(n2ncc3c(OCc4ccccc4)ccnc32)[C@H](O)[C@@H]1O (stereo partly specified) | inactive | inactive | inactive | inactive |  |  |  |  |  |  | 
OC[C@H]1OC(n2ncc3c(O)ccnc32)[C@@H](O)[C@@H]1O (stereo partly specified) | inactive | inactive | inactive | inactive |  |  |  |  |  |  | 
OC[C@H]1OC(n2ncc3c(Cl)ccnc32)[C@@H](O)[C@@H]1O (stereo partly specified) | inactive | inactive | inactive | inactive |  |  |  |  |  |  | 
[N-]=[N+]=Nc1ccnc2c1cnn2C1O[C@H](CO)[C@@H](O)[C@H]1O (stereo partly specified) | inactive | inactive | inactive | inactive |  |  | 46% |  | inactive | inactive | 
OC[C@H]1O[C@@H](n2ncc3cccnc32)C[C@@H]1O | inactive | inactive | inactive | inactive |  |  |  |  |  |  | 
Nc1ccnc2c1cnn2[C@H]1C[C@H](O)[C@@H](CO)O1 | inactive | inactive | inactive | inactive |  |  |  |  |  |  | 
OC[C@H]1O[C@@H](n2ncc3c(Cl)ccnc32)C[C@@H]1O | inactive | inactive | inactive | inactive |  |  |  |  |  |  | 
